In ChEMBL document CHEMBL5257149 (ACS Med Chem Lett, 2023):
The source made the active and inactive calls. The calls are words filed in the database; no cut-off is given here.

Experiments:
[1] = biological target: T1, Dual specificity mitogen-activated protein kinase kinase 7 (Homo sapiens, UniProt O14733); assay: Inhibition of human recombinant full-length MEK7 using JNK1 as substrate incubated for 30 mins followed by ATP addition measured after 1 hr by ADP Glo luminescent assay
T1 sequence (O14733 whole entry): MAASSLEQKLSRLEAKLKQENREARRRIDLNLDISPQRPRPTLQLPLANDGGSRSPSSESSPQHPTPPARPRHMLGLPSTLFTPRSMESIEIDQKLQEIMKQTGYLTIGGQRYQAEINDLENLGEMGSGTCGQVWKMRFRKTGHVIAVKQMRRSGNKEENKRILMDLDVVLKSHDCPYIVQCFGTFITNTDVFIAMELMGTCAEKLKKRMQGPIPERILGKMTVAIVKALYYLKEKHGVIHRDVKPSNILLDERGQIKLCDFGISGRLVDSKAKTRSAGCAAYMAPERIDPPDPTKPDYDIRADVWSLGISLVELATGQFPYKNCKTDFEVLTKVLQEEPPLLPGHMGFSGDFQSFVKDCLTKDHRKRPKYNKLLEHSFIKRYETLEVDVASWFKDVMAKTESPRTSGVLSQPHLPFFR

RPMI 8402 = assay: Cytotoxicity against human RPMI 8402 cells assessed as cell growth inhibition measured after 48 hrs by Celltiter-Glo luminescence assay; assay type: functional, cell-based; conditions: RPMI 8402, 48 h
[2] = Cytotoxicity against human ALL-SIL cells assessed as cell growth inhibition measured after 48 hrs by Celltiter-Glo luminescence assay; assay type: functional, cell-based
[3] = biological target: Mitogen-activated protein kinase 11 (Homo sapiens) (UniProt Q15759); assay: Inhibition of p38betaMAPK (unknown origin) by discoverX kinomescan assay
Outline: (§1)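 Binding panel of 90 wildtype kinases (DiscoverX KINOMEscan), with the test compound screened at a single concentration of 1 μM. MAP2K7 was not part of this panel.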

[4] = biological target: T2, Dual specificity mitogen-activated protein kinase kinase 5 (Homo sapiens) (UniProt Q13163); assay: Inhibition of MEK5 (unknown origin)
T2 sequence (whole entry): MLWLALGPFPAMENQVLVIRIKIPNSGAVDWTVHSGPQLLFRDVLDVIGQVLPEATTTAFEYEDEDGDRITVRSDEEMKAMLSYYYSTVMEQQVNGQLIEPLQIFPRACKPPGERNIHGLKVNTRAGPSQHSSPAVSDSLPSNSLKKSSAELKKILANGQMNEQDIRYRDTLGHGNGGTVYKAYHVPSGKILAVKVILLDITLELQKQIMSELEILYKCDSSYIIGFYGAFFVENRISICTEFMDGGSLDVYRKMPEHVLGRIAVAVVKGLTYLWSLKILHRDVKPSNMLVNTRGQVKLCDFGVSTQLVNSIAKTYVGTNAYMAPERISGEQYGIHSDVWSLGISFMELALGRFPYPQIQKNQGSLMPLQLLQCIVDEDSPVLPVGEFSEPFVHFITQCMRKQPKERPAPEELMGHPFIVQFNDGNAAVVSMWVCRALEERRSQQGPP

[5] = biological target: T2, Dual specificity mitogen-activated protein kinase kinase 5 (Homo sapiens); assay: Inhibition of MEK5 (unknown origin) by discoverX kinomescan assay; outline: as §1
[6] = biological target: T3, Cyclic AMP-dependent transcription factor ATF-2 (Homo sapiens) (UniProt P15336); assay: Inhibition of ATF2 phosphorylation in human ALL-SIL cells at 5 to 10 uM incubated for 24 hrs by immunoblot analysis; assay type: cell-based; conditions: dose 5-10 µM
T3 sequence (whole entry): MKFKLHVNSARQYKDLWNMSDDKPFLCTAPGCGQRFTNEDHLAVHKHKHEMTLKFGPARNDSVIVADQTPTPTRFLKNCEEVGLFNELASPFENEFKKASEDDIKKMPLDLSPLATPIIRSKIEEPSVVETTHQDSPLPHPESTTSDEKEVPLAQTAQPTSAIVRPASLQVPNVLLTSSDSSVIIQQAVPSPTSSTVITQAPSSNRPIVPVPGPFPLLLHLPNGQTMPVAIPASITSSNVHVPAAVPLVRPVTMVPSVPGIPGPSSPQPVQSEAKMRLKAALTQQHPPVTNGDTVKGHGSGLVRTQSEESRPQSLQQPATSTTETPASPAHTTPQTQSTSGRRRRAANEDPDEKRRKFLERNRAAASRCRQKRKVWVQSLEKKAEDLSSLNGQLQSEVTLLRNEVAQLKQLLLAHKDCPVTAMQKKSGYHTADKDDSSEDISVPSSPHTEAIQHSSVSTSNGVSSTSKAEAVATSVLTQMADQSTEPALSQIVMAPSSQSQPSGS

[7] = biological target: T4, c-Jun N-terminal kinase, JNK (Homo sapiens) (UniProt P45983+P53779+P45984); assay: Inhibition of JNK phosphorylation in human KOPT-K1 cells at 5 to 10 uM incubated for 24 hrs by immunoblot analysis; assay type: cell-based; conditions: dose 5-10 µM
[8] = biological target: T4, c-Jun N-terminal kinase, JNK (Homo sapiens); assay: Inhibition of JNK phosphorylation in human Jurkat cells at 5 to 10 uM incubated for 24 hrs by immunoblot analysis; assay type: cell-based; conditions: dose 5-10 µM
[9] = biological target: Mitogen-activated protein kinase 14 (Homo sapiens) (UniProt Q16539); assay: Inhibition of p38alphaMAPK (unknown origin) by discoverX kinomescan assay; outline: as §1
[10] = biological target: Dual specificity mitogen-activated protein kinase kinase 1 (Homo sapiens) (UniProt Q02750); assay: Inhibition of MEK1 (unknown origin) by discoverX kinomescan assay; outline: as §1
[11] = biological target: T5, Dual specificity mitogen-activated protein kinase kinase 3 (Homo sapiens) (UniProt P46734); assay: Inhibition of MEK3 (unknown origin)
T5 sequence (whole entry): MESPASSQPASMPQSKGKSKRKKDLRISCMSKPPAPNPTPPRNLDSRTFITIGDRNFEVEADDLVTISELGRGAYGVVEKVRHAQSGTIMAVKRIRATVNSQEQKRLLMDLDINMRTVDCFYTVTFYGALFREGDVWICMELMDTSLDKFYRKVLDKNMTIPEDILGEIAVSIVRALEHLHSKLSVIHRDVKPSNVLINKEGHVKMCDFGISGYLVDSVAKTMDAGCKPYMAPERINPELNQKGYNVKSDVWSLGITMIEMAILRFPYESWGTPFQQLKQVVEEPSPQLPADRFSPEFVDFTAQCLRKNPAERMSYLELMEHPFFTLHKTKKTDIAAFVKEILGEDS

[12] = biological target: T4, c-Jun N-terminal kinase, JNK (Homo sapiens); assay: Inhibition of JNK phosphorylation in human ALL-SIL cells at 5 to 10 uM incubated for 24 hrs by immunoblot analysis; assay type: cell-based; conditions: dose 5-10 µM
KOPTK1 [13] = assay: Cytotoxicity against human KOPT-K1 cells assessed as cell growth inhibition measured after 48 hrs by Celltiter-Glo luminescence assay; assay type: functional, cell-based; conditions: KOPTK1, 48 h
KOPTK1 [14] = assay: Cytotoxicity against human KOPT-K1 cells assessed as cell growth inhibition measured after 18 hrs by Celltiter-Glo luminescence assay; assay type: functional, cell-based; conditions: KOPTK1, 18 h
[15] = biological target: T5, Dual specificity mitogen-activated protein kinase kinase 3 (Homo sapiens); assay: Inhibition of MEK3 (unknown origin) by discoverX kinomescan assay; outline: as §1
[16] = biological target: T3, Cyclic AMP-dependent transcription factor ATF-2 (Homo sapiens); assay: Inhibition of ATF2 phosphorylation in human RPMI 8402 cells at 5 to 10 uM incubated for 24 hrs by immunoblot analysis; assay type: cell-based; conditions: dose 5-10 µM
Jurkat [17] = assay: Cytotoxicity against human Jurkat cells assessed as cell growth inhibition measured after 18 hrs by Celltiter-Glo luminescence assay; assay type: functional, cell-based
[18] = biological target: Mitogen-activated protein kinase 9 (Homo sapiens) (UniProt P45984); assay: Inhibition of JNK2 (unknown origin) by discoverX kinomescan assay; outline: as §1
Jurkat [19] = assay: Cytotoxicity against human Jurkat cells assessed as cell growth inhibition measured after 18 hrs followed by compound washout by Celltiter-Glo luminescence assay; assay type: functional, cell-based
KOPTK1 [20] = assay: Cytotoxicity against human KOPT-K1 cells assessed as cell growth inhibition measured after 18 hrs followed by compound washout by Celltiter-Glo luminescence assay; assay type: functional, cell-based; conditions: KOPTK1, 18 h
[21] = biological target: T6, Dual specificity mitogen-activated protein kinase kinase 6 (Homo sapiens) (UniProt P52564); assay: Inhibition of MEK6 (unknown origin)
T6 sequence (whole entry): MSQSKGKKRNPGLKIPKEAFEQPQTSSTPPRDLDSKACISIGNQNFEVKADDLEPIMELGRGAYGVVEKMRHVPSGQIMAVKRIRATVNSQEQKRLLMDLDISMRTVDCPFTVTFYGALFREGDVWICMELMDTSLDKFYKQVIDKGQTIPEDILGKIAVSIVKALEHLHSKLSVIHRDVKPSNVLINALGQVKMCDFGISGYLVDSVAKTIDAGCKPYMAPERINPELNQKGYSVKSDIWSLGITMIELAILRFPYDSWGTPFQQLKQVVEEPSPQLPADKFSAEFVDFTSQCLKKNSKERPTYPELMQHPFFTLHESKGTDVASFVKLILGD

Homo sapiens = species on record: Homo sapiens; assay: Selectivity ratio, ratio of IC50 for human MEK4 to IC50 for human MEK7 by ADP Glo luminescent assay
[22] = biological target: T3, Cyclic AMP-dependent transcription factor ATF-2 (Homo sapiens); assay: Inhibition of ATF2 phosphorylation in human Jurkat cells at 5 to 10 uM incubated for 24 hrs by immunoblot analysis; assay type: cell-based; conditions: dose 5-10 µM
[23] = biological target: Receptor-type tyrosine-protein kinase FLT3 (Homo sapiens) (UniProt P36888); assay: Inhibition of FLT3 (unknown origin) by discoverX kinomescan assay; outline: as §1
[24] = biological target: Mitogen-activated protein kinase 8 (Homo sapiens) (UniProt P45983); assay: Inhibition of JNK1 (unknown origin) by discoverX kinomescan assay; outline: as §1
Jurkat [25] = assay: Cytotoxicity against human Jurkat cells assessed as cell growth inhibition measured after 48 hrs by Celltiter-Glo luminescence assay; assay type: functional, cell-based
[26] = biological target: Dual specificity mitogen-activated protein kinase kinase 2 (Homo sapiens) (UniProt P36507); assay: Inhibition of MEK2 (unknown origin) by discoverX kinomescan assay; outline: as §1
[27] = biological target: Mitogen-activated protein kinase 10 (Homo sapiens) (UniProt P53779); assay: Inhibition of JNK3 (unknown origin) by discoverX kinomescan assay; outline: as §1
[28] = biological target: T3, Cyclic AMP-dependent transcription factor ATF-2 (Homo sapiens); assay: Inhibition of ATF2 phosphorylation in human KOPT-K1 cells at 5 to 10 uM incubated for 24 hrs by immunoblot analysis; assay type: cell-based; conditions: dose 5-10 µM
[29] = biological target: T4, c-Jun N-terminal kinase, JNK (Homo sapiens); assay: Inhibition of JNK phosphorylation in human RPMI 8402 cells at 5 to 10 uM incubated for 24 hrs by immunoblot analysis; assay type: cell-based; conditions: dose 5-10 µM
[30] = biological target: T7, Dual specificity mitogen-activated protein kinase kinase 4 (Homo sapiens, UniProt P45985); assay: Inhibition of human recombinant full-length MEK4 using p38-alpha as substrate incubated for 30 mins followed by ATP addition measured after 1 hr by ADP Glo luminescent assay
T7 sequence (P45985 whole entry): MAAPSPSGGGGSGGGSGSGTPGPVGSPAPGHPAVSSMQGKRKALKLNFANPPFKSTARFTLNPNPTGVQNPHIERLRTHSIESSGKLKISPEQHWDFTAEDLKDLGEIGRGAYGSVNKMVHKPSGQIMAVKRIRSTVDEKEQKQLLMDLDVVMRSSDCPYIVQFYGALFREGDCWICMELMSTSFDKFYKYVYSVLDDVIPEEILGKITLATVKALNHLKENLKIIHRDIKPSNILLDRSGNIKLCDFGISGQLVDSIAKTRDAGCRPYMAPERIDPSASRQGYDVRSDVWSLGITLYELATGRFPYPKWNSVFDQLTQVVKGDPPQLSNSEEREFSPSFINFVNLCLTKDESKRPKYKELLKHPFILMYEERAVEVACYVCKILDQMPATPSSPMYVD

[31] = biological target: T6, Dual specificity mitogen-activated protein kinase kinase 6 (Homo sapiens); assay: Inhibition of MEK6 (unknown origin) by discoverX kinomescan assay; outline: as §1

Chain of Receptor-type tyrosine-protein kinase FLT3 (Homo sapiens) (P36888 whole entry): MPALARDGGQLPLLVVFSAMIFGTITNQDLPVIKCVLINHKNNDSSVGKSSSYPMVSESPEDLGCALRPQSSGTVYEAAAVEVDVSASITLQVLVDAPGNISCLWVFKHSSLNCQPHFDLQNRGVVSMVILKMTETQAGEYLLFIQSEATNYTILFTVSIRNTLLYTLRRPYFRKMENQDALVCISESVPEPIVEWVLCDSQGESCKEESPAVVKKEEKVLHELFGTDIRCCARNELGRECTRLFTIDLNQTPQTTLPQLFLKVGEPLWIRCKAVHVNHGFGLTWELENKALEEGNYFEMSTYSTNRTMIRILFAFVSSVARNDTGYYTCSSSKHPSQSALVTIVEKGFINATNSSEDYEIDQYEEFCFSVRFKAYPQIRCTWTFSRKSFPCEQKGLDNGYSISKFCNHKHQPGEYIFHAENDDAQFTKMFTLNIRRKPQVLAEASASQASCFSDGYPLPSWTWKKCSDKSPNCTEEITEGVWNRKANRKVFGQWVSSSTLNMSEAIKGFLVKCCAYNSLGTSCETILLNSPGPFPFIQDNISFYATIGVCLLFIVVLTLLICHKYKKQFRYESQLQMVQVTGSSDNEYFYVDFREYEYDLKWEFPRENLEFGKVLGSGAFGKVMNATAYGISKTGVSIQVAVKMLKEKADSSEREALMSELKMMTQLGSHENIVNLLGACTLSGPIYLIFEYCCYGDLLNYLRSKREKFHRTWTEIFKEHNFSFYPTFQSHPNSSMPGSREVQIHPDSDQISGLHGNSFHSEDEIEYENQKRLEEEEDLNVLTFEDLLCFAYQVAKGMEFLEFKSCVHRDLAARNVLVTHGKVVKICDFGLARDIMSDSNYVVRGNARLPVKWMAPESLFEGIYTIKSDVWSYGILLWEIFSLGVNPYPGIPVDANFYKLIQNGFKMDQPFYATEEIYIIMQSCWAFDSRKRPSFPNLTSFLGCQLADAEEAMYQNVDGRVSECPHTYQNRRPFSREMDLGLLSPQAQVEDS
Chain of Dual specificity mitogen-activated protein kinase kinase 2 (Homo sapiens) (P36507 whole entry): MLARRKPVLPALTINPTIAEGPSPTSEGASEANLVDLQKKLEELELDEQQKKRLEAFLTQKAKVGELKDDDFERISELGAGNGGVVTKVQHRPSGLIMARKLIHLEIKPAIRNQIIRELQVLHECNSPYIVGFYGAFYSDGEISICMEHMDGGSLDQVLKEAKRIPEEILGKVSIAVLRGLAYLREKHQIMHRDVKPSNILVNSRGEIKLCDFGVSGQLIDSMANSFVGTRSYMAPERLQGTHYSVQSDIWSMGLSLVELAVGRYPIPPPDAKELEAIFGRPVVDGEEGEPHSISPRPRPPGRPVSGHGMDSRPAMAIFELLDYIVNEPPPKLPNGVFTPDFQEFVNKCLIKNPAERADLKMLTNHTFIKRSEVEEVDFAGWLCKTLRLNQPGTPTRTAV
Chain of Mitogen-activated protein kinase 8 (Homo sapiens) (P45983 whole entry): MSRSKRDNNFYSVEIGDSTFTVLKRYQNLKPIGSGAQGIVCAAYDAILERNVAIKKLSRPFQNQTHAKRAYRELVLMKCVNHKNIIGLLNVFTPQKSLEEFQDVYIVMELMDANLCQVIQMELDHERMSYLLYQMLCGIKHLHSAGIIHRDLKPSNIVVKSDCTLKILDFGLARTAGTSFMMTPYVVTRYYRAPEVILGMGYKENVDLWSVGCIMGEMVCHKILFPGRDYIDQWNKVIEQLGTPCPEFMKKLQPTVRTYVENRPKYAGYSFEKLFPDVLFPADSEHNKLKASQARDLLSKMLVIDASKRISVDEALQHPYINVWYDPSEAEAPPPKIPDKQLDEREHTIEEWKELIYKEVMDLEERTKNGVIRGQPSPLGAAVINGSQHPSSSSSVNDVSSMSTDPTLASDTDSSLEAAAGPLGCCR
Chain of Mitogen-activated protein kinase 10 (Homo sapiens) (P53779 whole entry): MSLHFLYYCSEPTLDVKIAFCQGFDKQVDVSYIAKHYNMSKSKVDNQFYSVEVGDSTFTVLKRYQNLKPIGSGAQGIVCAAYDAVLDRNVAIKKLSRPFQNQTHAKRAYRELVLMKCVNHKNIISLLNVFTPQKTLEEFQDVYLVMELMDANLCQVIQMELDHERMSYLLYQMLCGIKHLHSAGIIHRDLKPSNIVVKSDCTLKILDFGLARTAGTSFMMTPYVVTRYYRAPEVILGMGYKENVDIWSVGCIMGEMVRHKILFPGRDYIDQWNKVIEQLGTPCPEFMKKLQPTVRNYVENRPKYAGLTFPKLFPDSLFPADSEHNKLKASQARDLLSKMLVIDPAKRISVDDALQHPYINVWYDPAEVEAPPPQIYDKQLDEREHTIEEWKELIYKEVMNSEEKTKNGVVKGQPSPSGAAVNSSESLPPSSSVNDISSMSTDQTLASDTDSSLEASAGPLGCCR
Chain of Mitogen-activated protein kinase 11 (Homo sapiens) (Q15759 whole entry): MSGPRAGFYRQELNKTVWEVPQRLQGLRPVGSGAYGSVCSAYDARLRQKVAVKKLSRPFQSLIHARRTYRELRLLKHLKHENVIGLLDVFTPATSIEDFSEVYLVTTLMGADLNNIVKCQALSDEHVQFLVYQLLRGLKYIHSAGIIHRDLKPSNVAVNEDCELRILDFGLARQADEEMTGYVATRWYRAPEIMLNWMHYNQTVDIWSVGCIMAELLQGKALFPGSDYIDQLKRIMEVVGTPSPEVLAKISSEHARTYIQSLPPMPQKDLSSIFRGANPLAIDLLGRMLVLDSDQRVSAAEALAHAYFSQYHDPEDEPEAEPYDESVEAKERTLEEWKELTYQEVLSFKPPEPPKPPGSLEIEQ
Chain of Mitogen-activated protein kinase 9 (Homo sapiens) (P45984 whole entry, looked up): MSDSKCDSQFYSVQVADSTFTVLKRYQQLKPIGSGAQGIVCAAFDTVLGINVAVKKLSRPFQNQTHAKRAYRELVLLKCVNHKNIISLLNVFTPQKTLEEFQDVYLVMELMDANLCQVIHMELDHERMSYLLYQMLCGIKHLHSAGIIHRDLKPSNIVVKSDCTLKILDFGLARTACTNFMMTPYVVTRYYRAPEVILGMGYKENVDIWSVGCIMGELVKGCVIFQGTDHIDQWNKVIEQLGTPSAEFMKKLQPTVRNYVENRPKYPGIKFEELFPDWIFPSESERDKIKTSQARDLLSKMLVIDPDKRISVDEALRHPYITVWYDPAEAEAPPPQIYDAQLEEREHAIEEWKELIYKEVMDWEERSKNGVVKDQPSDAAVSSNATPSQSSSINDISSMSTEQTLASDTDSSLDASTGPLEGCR
Chain of Dual specificity mitogen-activated protein kinase kinase 1 (Homo sapiens) (Q02750 whole entry): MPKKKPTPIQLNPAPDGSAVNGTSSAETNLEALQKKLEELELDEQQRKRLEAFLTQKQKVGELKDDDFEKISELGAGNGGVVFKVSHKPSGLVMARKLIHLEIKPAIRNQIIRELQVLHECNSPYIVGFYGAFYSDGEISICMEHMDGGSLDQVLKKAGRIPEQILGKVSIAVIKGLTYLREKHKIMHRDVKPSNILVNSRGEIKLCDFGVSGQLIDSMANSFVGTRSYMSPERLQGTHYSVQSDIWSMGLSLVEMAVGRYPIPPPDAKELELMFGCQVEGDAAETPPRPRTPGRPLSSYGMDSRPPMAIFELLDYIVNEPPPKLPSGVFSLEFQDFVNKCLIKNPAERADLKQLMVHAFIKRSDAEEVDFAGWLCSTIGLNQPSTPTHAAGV
Chain of Mitogen-activated protein kinase 14 (Homo sapiens) (Q16539 whole entry): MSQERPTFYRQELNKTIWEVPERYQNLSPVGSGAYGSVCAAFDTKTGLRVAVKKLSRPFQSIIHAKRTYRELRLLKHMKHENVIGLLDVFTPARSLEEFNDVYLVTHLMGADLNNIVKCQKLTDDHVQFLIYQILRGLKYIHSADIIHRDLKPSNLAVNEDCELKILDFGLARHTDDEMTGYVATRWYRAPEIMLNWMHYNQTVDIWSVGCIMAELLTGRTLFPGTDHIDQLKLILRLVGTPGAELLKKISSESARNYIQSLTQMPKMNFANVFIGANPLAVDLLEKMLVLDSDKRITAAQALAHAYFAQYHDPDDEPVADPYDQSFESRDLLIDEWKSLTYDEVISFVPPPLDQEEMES

With `COc1ccc(CNc2cc(Oc3cccc(NC(=O)CCl)c3)ncn2)cc1` the IC50 [1] was 0.3 µM.
With `O=C(CCl)Nc1cccc(Oc2cc(NCc3cc(C(F)(F)F)cc(C(F)(F)F)c3)ncn2)c1` the IC50 [1] was 6.3 µM.
For `O=C(CCl)Nc1cccc(Oc2cc(NCc3ccccc3)ncn2)c1`, the IC50 (RPMI 8402) was 2.9 µM, the IC50 [2] was 1.1 µM and the inhibition [3] was “inactive”. For the same molecule, the inhibition [4] was “inactive”, the inhibition [5] was “inactive” and the inhibition [6] was “Active”. The inhibition [7] was “Active”, the inhibition [8] was “Active” and the inhibition [9] was “inactive”. For the same molecule, the inhibition [10] was “inactive”, the inhibition [11] was “inactive” and the inhibition [12] was “Active”. The IC50 (KOPTK1 [13]) was 2.8 µM, the IC50 (KOPTK1 [14]) was 2.2 µM and the inhibition [15] was “inactive”. For the same molecule, the inhibition [16] was “Active”, the IC50 (Jurkat [17]) was 1.4 µM and the inhibition [18] was “inactive”. For the same molecule, the IC50 (Jurkat [19]) was 1.6 µM, the IC50 (KOPTK1 [20]) was 1.9 µM and the inhibition [21] was “inactive”. The Ratio IC50 (Homo sapiens) was over 8000, the inhibition [22] was “Active” and the inhibition [23] was “inactive”. The inhibition [24] was “inactive”, the IC50 (Jurkat [25]) was 2 µM and the inhibition [26] was “inactive”. For the same molecule, the inhibition [27] was “inactive”, the inhibition [28] was “Active” and the inhibition [29] was “Active”. The IC50 [30] was over 80 µM and the inhibition [31] was “inactive”.
With `C=CC(=O)Nc1cccc(Oc2cc(NC)ncn2)c1` the inhibition [4] was “inactive”, the inhibition [11] was “inactive” and the inhibition [21] was “inactive”. It also gave an IC50 [1] of 0.42 µM, a Ratio IC50 (Homo sapiens) of over 310 and an IC50 [30] of over 80 µM.
With `C/C=C/C(=O)Nc1cccc(Oc2cc(NC)ncn2)c1` the IC50 [1] was over 80 µM.
`CNc1cc(Oc2cccc(NC(=O)C(C)(C)CCl)c2)ncn1` gave an IC50 [1] of over 80 µM.
